Results: PubChem BioAssay
Active and inactive are the calls of the source.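 Rule for the calls, unless noted: active = current rise at least 3 SD above the untreated control mean in each of two repeat wells; inactive = the rest.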

Columns and labels:
[1] = nonspecific flux increase, KCNQ1-free cells – parental CHO cells, counter-screen for KCNQ1 potentiator project (AID 493006;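 active = duplicate-averaged activation above buffer control mean plus 5 SD of those controls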); settings: parental CHO-K1 cells, FluxOR thallium flux, at 10 µM; hits give high values
Procedure, shortened: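 Assay system: Untransfected host CHO-K1 cells with FluxOR thallium dye | Probe or stimulus: Potassium/thallium depolarization pulse | Schedule: Overnight 37 °C plating, 90 min RT dye, 20 min compound | Detection: Kinetic thallium-flux fluorescence | Read-out: Max-minus-min fluorescence over baseline, percent of buffer-to-R-L3 span | Benchmarks: Low control buffer, high control R-L3 activator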

[2] = biological target: Potassium voltage-gated channel subfamily KQT member 1 (Homo sapiens) (UniProt P51787); assay: enhancement of KCNQ1 channel thallium flux – FluxOR thallium flux, CHO cells, duplicates, confirmation (AID 493007;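 active = potentiation averaged over duplicate wells exceeding buffer-only control mean by more than 3 SD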;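 for outcome: cells depolarized by a potassium plus thallium sulfate stimulus after compound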); settings: KCNQ1 cell line, FluxOR thallium flux fluorescence, at 10 µM; hits give high values, % of reference activator effect, buffer zero
Chain of Potassium voltage-gated channel subfamily KQT member 1 (Homo sapiens) (P51787 whole entry, looked up): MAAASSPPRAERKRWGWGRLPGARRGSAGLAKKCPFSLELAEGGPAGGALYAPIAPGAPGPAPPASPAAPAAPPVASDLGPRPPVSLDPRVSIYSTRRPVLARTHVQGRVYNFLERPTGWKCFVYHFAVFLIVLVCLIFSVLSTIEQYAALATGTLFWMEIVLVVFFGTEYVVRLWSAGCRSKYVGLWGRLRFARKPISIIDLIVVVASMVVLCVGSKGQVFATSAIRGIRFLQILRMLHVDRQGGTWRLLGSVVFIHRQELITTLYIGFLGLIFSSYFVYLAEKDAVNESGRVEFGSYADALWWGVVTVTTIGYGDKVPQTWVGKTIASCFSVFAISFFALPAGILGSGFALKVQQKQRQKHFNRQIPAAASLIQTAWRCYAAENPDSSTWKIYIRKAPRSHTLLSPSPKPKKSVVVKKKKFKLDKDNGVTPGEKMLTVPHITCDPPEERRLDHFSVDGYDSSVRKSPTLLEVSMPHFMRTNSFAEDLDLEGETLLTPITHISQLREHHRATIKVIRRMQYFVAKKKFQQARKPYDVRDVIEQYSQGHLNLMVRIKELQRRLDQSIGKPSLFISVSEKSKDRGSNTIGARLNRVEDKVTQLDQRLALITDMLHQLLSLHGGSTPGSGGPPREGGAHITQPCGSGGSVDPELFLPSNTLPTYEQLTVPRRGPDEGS
Procedure, shortened: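 Material: KCNQ1-expressing CHO cell line; Incubation: FluxOR dye loading 90 min, compound exposure 20 min, room temperature; Detection: FluxOR Tl+ flux fluorescence, 10 s baseline plus 110 s recording; Read-out: percent activation between buffer and R-L3 responses; Control set: buffer-only wells as 0% and R-L3 activator as 100%; Replication: duplicate wells per compound.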

[3] = biological target: Potassium voltage-gated channel subfamily KQT member 2 (Rattus norvegicus) (UniProt O88943); assay: KCNQ2 thallium flux enhancement – KCNQ2-CHO-K1 cells, selectivity assay for KCNQ1 potentiator project (AID 493009;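 active = mean duplicate potentiation above the buffer control mean plus 5 SD of buffer wells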;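 note: assay conditions were tuned for KCNQ1 rather than KCNQ2 modulators; signal is max minus min fluorescence divided by baseline after thallium stimulus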); settings: FluxOR thallium flux fluorescence, at 10 µM; hits give high values, scaled: buffer 0, activator control 100
Chain of Potassium voltage-gated channel subfamily KQT member 2 (Rattus norvegicus) (O88943 whole entry, looked up): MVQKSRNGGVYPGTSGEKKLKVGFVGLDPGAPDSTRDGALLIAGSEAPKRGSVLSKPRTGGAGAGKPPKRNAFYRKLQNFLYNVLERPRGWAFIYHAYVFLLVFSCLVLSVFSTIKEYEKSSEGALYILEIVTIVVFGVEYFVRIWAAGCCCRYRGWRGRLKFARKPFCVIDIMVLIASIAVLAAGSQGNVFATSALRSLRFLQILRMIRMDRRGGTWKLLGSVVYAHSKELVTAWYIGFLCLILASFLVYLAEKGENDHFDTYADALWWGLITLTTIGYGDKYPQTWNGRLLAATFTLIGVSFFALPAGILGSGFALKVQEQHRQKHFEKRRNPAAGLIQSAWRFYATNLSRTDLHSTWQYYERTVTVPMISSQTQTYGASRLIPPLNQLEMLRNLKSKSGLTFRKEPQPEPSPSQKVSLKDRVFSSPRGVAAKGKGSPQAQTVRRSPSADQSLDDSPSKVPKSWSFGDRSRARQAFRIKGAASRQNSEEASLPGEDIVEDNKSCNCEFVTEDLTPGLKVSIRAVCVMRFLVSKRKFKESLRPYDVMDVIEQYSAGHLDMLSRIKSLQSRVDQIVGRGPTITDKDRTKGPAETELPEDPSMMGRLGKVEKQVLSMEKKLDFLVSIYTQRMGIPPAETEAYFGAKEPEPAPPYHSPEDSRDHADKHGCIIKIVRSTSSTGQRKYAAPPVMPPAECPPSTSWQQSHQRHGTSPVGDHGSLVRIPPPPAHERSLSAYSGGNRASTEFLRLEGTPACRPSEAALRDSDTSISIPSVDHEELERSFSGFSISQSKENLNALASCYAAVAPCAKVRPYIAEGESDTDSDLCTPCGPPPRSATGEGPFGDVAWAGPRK

[4] = biological target: Potassium voltage-gated channel subfamily KQT member 1 (Homo sapiens) (UniProt P51787); assay: KCNQ1 activators by electrophysiology – IonWorks patch clamp, KCNQ1-CHO cells, orthogonal assay for KCNQ1 potentiator project, confirmation (AID 493184); settings: automated patch clamp current, at 10 µM; hits give high values
Procedure, shortened: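 assay system = KCNQ1-expressing CHO cells | medium = external bath solution at pH 7.4 | probe or stimulus = 2,000 ms depolarization, -90 to +40 mV | compound dosing = 10 µM final, single point | measured by = automated voltage clamp, amphotericin B perforated patch | measure = percent current increase versus pre-compound level | replication = duplicates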

| SMILES | outcome [1] | outcome [2] | outcome [3] | outcome [4] | activation [1] | potentiation [2] | potentiation [3] |
| --- | --- | --- | --- | --- | --- | --- | --- |
| COc1ccc(C(=O)O/N=C(\N)c2ccccc2Cl)cc1OC | inactive | inactive | inactive | inactive |  |  |  |
| Cc1cccc(C(=O)Nc2ccccc2C(=O)NCc2cccnc2)c1 | inactive | inactive | inactive | inactive |  |  |  |
| Cc1ccc(C(=O)CC(=O)c2cccc(F)c2)c(O)c1 |  |  |  | inactive | 156% (active) | 35% (active) | 150% (active) |
| CC(C)c1ccc(/C=N/n2c(COc3ccccc3)n[nH]c2=S)cc1 |  |  |  | inactive | 190% (active) | 512% (active) | 503% (active) |
| CC(CCc1ccccc1)NC(=O)COc1cc(F)ccc1[N+](=O)[O-] (stereo not given) | inactive | inactive | inactive | inactive |  |  |  |
| CN(C)CCCNc1nc2sc3c(c2c(=O)n1CCc1ccccc1)CCCCC3 | inactive | inactive | inactive | inactive |  |  |  |
| O=C(/C=C/c1ccco1)Nc1scc(-c2ccccc2)c1C(=O)O | inactive | inactive | inactive | inactive |  |  |  |
| CCCOc1ccccc1Cn1c(=O)oc2ccc(C)cc21 | inactive | inactive | inactive | inactive |  |  |  |
| CC1(C)N=C(N)NC(Nc2cccc(Br)c2)=N1 | inactive | inactive | inactive | inactive |  |  |  |
| COc1cccc(C(=O)NNC(=O)C(=O)Nc2ccc(OC)cc2OC)c1 |  |  |  | inactive | 178% (active) | 41% (active) | 202% (active) |
| Cc1c(C(=O)NC(=S)NCc2cccnc2)oc2ccccc12 | inactive | inactive | inactive | inactive |  |  |  |
| Cc1nonc1NC(=O)OC1CCCCC1 | inactive | inactive | inactive | inactive |  |  |  |
| O=C(NC(=S)Nc1ccccc1Cl)c1csnn1 |  |  |  | inactive | 450% (active) | 174% (active) | 510% (active) |
| O=C(NN=C1CCCCCC1)c1cc(-c2ccccc2)nc2ccccc12 | inactive | inactive | inactive | inactive |  |  |  |
| CCOC(=S)NC(=O)c1sc2ccccc2c1Cl |  |  |  | inactive | 398% (active) | 122% (active) | 404% (active) |
| CC1CCCCN1C(=S)NC(=O)c1cccs1 (stereo not given) | inactive | inactive | inactive | inactive |  |  |  |
| CCc1ccc2[nH]c(C(=O)Nc3ccc(F)cc3Br)cc2c1 | inactive | inactive | inactive | inactive |  |  |  |
| CC(/C=N/n1c(-c2ccc(C)cc2)n[nH]c1=S)=C\c1ccco1 | inactive | inactive | inactive | inactive |  |  |  |
| S=C(Nc1ccc(Br)cc1)N1CCn2cccc2C1c1cccnc1 (stereo not given) | inactive | inactive | inactive | inactive |  |  |  |
| COCCn1c(=S)[nH]c2sc3c(c2c1=O)CCC(C)C3 (stereo not given) |  |  |  | inactive | 541% (active) | 191% (active) | 514% (active) |

| SMILES | outcome [1] | outcome [2] | outcome [3] | outcome [4] | activation [1] | potentiation [2] | potentiation [3] |
| --- | --- | --- | --- | --- | --- | --- | --- |
| CC(C)(C)CC(C)(C)NC(=S)NC1CCN(Cc2ccccc2)CC1 | inactive | inactive | inactive | inactive |  |  |  |
| CCc1ccc(S(=O)(=O)Nc2cc3c(cc2N2CCCCC2)n(C)c(=O)c(=O)n3C)cc1 | inactive | inactive | inactive | inactive |  |  |  |
| CC12CCC(C/C1=N\N=C1\NC(=O)/C(=C\c3ccc(Cl)cc3)S1)C2(C)C (stereo not given) |  |  |  | inactive | 175% (active) | 74.5% (active) | 204% (active) |
| O=C(CCC1CCN(C(=O)c2cncs2)CC1)Nc1ccccc1 |  |  |  | inactive | 446% (active) | 164% (active) | 464% (active) |
| Nc1ccccc1OCCOCCOc1ccccc1N | inactive | inactive | inactive | inactive |  |  |  |
| Cc1ccc(OCC(=O)NNC(=O)C(=O)NC(C)(C)C)cc1 |  |  |  | inactive | 170% (active) | 43% (active) | 176% (active) |
| COc1ccc(N/C=C/C(=O)c2cc(OC)c(OC)c(OC)c2)cc1 |  |  |  | inactive | 366% (active) | 188% (active) | 365% (active) |
| CCOc1ccc(C(=O)N2CCCC(c3nc(-c4ccc(C)o4)no3)C2)cc1 (stereo not given) | inactive | inactive | inactive | inactive |  |  |  |
| CSC(=S)N/N=C(\C)c1ccc(Br)cc1 |  |  |  | inactive | 309% (active) | 132% (active) | 258% (active) |
| COc1ccc(CN2C(=O)C(O)(CC(=O)c3ccc4c(c3)OCO4)c3ccccc32)cc1OC (stereo not given) | inactive | inactive | inactive | inactive |  |  |  |
| CC(=O)CSc1ncnc2sc3c(c12)CCC(C)C3 (stereo not given) |  |  |  | inactive | 474% (active) | 154% (active) | 406% (active) |
| O=C(Nc1nc2c(F)cc(F)cc2s1)C1COc2ccccc2O1 (stereo not given) |  |  |  | inactive | 142% (active) | 68.5% (active) | 194% (active) |
| Cc1ccc(C(=O)OCC(=O)Nc2sc3c(c2C#N)CCCC3)cc1NC(=O)c1ccco1 | inactive | inactive | inactive | inactive |  |  |  |
| CC1(c2ccc(OC(F)F)cc2)NC(=O)N(CC(=O)Nc2ccc(OC(F)F)cc2)C1=O (stereo not given) | inactive | inactive | inactive | inactive |  |  |  |
| O=C(NC1CC1)C1=NOC(CNc2ncc(C(F)(F)F)cc2Cl)C1 (stereo not given) | inactive | inactive | inactive | inactive |  |  |  |
| CC(C)CN=Cc1c(O)c([N+](=O)[O-])cc2oc3c(c12)CCCC3 | inactive | inactive | inactive | inactive |  |  |  |
| CC(=O)O[C@H]1CSC[C@H]1NC(=O)c1ccccc1 | inactive | inactive | inactive | inactive |  |  |  |
| CCN=C1SC(CC(=O)Nc2ccccc2OCC)C(=O)N1CC (stereo not given) | inactive | inactive | inactive | inactive |  |  |  |
| COc1cnc(-c2ccccn2)nc1Oc1ccccc1Cl | inactive | inactive | inactive | inactive |  |  |  |
| C/C(=N\NC(=O)c1cccc(Br)c1)c1ccccn1 | inactive | inactive | inactive | inactive |  |  |  |

| SMILES | outcome [1] | outcome [2] | outcome [3] | outcome [4] | activation [1] | potentiation [2] | potentiation [3] |
| --- | --- | --- | --- | --- | --- | --- | --- |
| Cc1ccnc(NC(=O)CNC(=O)c2ccc3c(c2)OCO3)c1 | inactive | inactive | inactive | inactive |  |  |  |
| COCCN(CCOC)Cc1cc(=O)oc2cc3c(cc12)CCC3 |  |  | inactive | inactive | 145% (active) | 45.5% (active) |  |
| CCOC(=O)Cc1csc(NC(=S)NC(=O)c2ccc(F)cc2)n1 | inactive | inactive | inactive | inactive |  |  |  |
| CC(C)(C)c1cc(C(=O)NNC(=O)c2ccc(C(F)(F)F)cc2)no1 | inactive |  |  | inactive |  | 32% (active) | 161% (active) |
| N#Cc1ccc(-c2nc3ccc(Br)cc3c(=O)n2O)cc1 |  |  |  | inactive | 300% (active) | 120% (active) | 354% (active) |
| CCN(C(=S)NC(=O)c1ccccc1Br)C1CCCCC1 |  |  |  | inactive | 358% (active) | 124% (active) | 370% (active) |
| O=C(NC(=S)NCc1ccccc1)c1ccc(Br)o1 |  |  |  | inactive | 434% (active) | 313% (active) | 510% (active) |
| CN(C(=O)c1cc(COc2c(F)cccc2F)on1)C1CCOC1 (stereo not given) | inactive | inactive | inactive | inactive |  |  |  |
| CC(=O)c1cc2c(cc1NC(=O)CN1Cc3ccccc3C1=O)OCO2 | inactive | inactive | inactive | inactive |  |  |  |
| Cc1c(-c2ccccc2)sc2nc[nH]c(=S)c12 |  |  |  | inactive | 307% (active) | 130% (active) | 304% (active) |
| Cn1cc(-c2nnnn2-c2ccccc2)c(=O)c2ccccc21 | inactive | inactive | inactive | inactive |  |  |  |
| CCOc1ccc(S(=O)(=O)N2CCCC(C(=O)NCCN3CCOCC3)C2)cc1Cl (stereo not given) |  |  |  | inactive | 260% (active) | 108% (active) | 250% (active) |
| Cc1cccc(CS(=O)(=O)c2ncc(CO)n2C)c1 | inactive | inactive | inactive | inactive |  |  |  |
| Cc1ccc2nc(N3CCN(Cc4ccc(F)cc4)C3=O)c(C)cc2c1 | inactive | inactive | inactive | inactive |  |  |  |
| O=C(NC(=S)N1CCN(c2ccc(F)cc2)CC1)c1cccs1 |  |  |  | inactive | 274% (active) | 84.5% (active) | 338% (active) |
| CCc1nnc(NC(=O)CSc2n[nH]c(-c3ccccc3O)n2)s1 | inactive | inactive | inactive | inactive |  |  |  |
| O=C1NN(c2ccccc2)C(=O)/C1=C\c1cccc(OC(=O)c2cccs2)c1 |  |  |  | inactive | 187% (active) | 61.5% (active) | 202% (active) |
| CCCc1c(C)[nH]c2ccc(NC(C)=O)cc2c1=O | inactive | inactive | inactive | inactive |  |  |  |
| COc1cccc(OC)c1C(=O)Nc1ccc(C(=O)NCc2ccccc2)cc1 | inactive | inactive | inactive | inactive |  |  |  |
| CC(=O)c1c(N)[nH]c(-c2ccccc2)nc1=S | inactive | inactive | inactive | inactive |  |  |  |
